According to ChEMBL document CHEMBL3352462, “Aldosterone synthase inhibitors as promising treatments for mineralocorticoid dependent cardiovascular and renal diseases” (J Med Chem, 2014):
Each block holds one compound with its values, some of them ahead of it.

Tests used:
Homo sapiens [1] = species on record: Homo sapiens; assay: Selectivity ratio of IC50 for human CYP11B1 to IC50 for human CYP11B2
Method in brief: (§1)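 Whole-cell assay in V79MZ (Chinese hamster lung fibroblast) cells stably expressing human CYP11B2; a parallel line stably expressing human CYP11B1 gives the counter-target IC50. Selectivity is expressed as the CYP11B1/CYP11B2 IC50 ratio.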

[2] = target: T1, Cytochrome P450 11B2, mitochondrial (Homo sapiens, UniProt P19099); assay: Inhibition of human CYP11B2 expressed in NCI-H295R cells assessed as reduction in aldosterone formation; assay type: cell-based
T1 sequence (P19099 whole entry): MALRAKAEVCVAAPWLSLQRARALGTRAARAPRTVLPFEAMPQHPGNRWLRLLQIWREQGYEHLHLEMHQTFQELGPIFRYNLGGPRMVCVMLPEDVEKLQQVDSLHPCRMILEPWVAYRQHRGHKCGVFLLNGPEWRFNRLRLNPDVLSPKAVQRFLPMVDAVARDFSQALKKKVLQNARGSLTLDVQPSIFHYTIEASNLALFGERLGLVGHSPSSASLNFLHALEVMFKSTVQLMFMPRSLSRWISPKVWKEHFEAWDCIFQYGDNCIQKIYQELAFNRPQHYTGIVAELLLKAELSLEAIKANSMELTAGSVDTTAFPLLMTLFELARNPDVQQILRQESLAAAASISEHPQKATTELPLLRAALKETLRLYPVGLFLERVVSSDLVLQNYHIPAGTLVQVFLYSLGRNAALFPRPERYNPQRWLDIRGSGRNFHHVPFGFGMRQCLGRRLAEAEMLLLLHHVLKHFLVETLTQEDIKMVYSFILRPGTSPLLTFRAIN

[3] = target: T2, Cytochrome P450 11B1, mitochondrial (Homo sapiens, UniProt P15538); assay: Inhibition of human CYP11B1 expressed in NCI-H295R cells at 100 nM; assay type: cell-based
T2 sequence (P15538 whole entry): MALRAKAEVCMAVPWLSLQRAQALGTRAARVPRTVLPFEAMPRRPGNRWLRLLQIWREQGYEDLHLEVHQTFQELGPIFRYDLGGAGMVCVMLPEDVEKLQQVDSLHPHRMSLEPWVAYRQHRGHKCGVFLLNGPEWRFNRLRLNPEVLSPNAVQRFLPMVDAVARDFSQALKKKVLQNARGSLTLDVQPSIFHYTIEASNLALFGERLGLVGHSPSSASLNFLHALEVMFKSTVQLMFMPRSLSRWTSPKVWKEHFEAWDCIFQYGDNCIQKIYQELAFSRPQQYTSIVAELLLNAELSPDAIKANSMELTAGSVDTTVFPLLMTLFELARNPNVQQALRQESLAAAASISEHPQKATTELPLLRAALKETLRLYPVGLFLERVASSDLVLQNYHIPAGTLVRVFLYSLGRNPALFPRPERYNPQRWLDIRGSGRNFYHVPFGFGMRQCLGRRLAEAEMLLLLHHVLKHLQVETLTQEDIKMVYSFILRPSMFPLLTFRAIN

[4] = target: T1, Cytochrome P450 11B2, mitochondrial; assay: Inhibition of human aldosterone synthase
Rattus norvegicus [5] = assay: Decrease in corticosterone level Wistar rat plasma at 4 mg/kg, po measured after 2 hrs by radioimmunoassay; assay type: functional
Rattus norvegicus [6] = assay: Decrease in aldosterone level Wistar rat plasma at 4 mg/kg, po measured after 2 hrs by radioimmunoassay; assay type: functional
Cytochrome P450 1A2 = target: T3, Cytochrome P450 1A2 (Homo sapiens, UniProt P05177); assay: Inhibition of CYP1A2 (unknown origin); assay type: ADME
T3 sequence (P05177 whole entry): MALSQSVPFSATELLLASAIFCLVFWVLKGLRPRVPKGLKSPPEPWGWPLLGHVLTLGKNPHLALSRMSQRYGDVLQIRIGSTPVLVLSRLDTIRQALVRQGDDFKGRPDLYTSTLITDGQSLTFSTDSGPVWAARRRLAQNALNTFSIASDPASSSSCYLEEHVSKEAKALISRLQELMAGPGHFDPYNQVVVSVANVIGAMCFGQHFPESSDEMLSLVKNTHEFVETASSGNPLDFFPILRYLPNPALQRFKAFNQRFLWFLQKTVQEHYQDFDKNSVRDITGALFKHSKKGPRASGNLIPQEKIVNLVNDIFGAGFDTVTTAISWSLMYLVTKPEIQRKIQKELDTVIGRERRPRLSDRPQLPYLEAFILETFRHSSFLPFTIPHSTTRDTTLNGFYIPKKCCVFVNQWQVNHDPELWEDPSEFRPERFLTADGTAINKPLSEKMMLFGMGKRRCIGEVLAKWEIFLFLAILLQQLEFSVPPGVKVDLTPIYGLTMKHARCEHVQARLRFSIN

[7] = target: T1, Cytochrome P450 11B2, mitochondrial; assay: Inhibition of human aldosterone synthase expressed in V79 MZ cells; assay type: cell-based, V79MZ; method in brief: as §1
[8] = target: T1, Cytochrome P450 11B2, mitochondrial; assay: Inhibition of human CYP11B2 expressed in G402 cells; assay type: cell-based, G-402
[9] = target: T1, Cytochrome P450 11B2, mitochondrial; assay: Inhibition of human aldosterone synthase in homogenized rat glomerulosa tissue
[10] = target: T4, Cytochrome P450 11B2, mitochondrial (Rattus norvegicus, UniProt P30099); assay: Inhibition of aldosterone synthase in rat adrenal assessed as decrease in 18-OH-corticosterone level at 100 uM
T4 sequence (P30099 whole entry): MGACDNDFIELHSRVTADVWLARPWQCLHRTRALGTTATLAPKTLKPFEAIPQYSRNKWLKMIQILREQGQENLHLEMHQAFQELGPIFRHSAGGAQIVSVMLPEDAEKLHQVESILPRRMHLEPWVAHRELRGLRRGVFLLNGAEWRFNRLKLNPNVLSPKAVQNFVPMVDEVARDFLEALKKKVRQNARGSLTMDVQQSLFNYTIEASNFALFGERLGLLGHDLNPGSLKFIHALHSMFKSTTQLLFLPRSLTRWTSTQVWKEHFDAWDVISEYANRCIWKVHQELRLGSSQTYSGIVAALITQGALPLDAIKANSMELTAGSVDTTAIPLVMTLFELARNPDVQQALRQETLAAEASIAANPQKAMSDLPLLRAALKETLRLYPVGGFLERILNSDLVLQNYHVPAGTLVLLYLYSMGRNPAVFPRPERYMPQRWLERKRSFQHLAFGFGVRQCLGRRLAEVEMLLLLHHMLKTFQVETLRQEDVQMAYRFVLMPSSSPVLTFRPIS

[11] = target: T4, Cytochrome P450 11B2, mitochondrial; assay: Inhibition of aldosterone synthase in rat adrenal assessed as decrease in aldosterone level at 100 uM
[12] = target: T1, Cytochrome P450 11B2, mitochondrial; assay: Inhibition of human aldosterone synthase expressed in V79 MZ cells assessed as inhibition of aldosterone synthesis; assay type: cell-based, V79MZ
Rattus norvegicus [13] = assay: Decrease in myocardial fibrosis in SHR rat at 1.2 mg/kg/day, po; settings: Myocardium, read-out: INH
[14] = target: T1, Cytochrome P450 11B2, mitochondrial; assay: Inhibition of human aldosterone synthase by cell based assay
[15] = Elimination half life in sodium depleted healthy human; settings: in vivo
[16] = Tmax in sodium depleted healthy human; settings: in vivo
Homo sapiens [17] = species on record: Homo sapiens; assay: Decrease in diastolic blood pressure in hypertension patient at 50 mg, bid for 8 weeks; assay type: functional, Artery
Homo sapiens [18] = species on record: Homo sapiens; assay: Increase in aldosterone level in primary aldosteronism patient plasma at 50 mg, bid for 31 days; assay type: functional
Homo sapiens [19] = species on record: Homo sapiens; assay: Increase in aldosterone level in sodium depleted healthy human urine; assay type: functional
Homo sapiens [20] = species on record: Homo sapiens; assay: Increase in aldosterone level in sodium depleted healthy human plasma; assay type: functional

Ratio IC50 (Homo sapiens [1]): 421
Structure (SMILES): Cc1ccncc1-c1cc(F)c2c(c1)CCc1nnc(C)n1-2

Ratio IC50 (Homo sapiens [1]): 322
Structure (SMILES): CCS(=O)(=O)NCc1cncc(-c2c(C)c3ccccc3n2C)c1

Ratio IC50 (Homo sapiens [1]): > 1000
Structure (SMILES): Cn1c(-c2cncc3ccccc23)nc2ccc(F)c(F)c21

IC50 [2]: 5 nM
Structure (SMILES): CCS(=O)(=O)N(Cc1cncc(-c2cccc(Cl)c2Cl)c1)C1CC1

inhibition at 0.1 µM [3]: 94%
IC50 [4]: 3 nM
Structure (SMILES): CCOC(=O)c1cncn1C1c2ccccc2C(=O)OC1(C)C (stereo not drawn)

Structure (SMILES): N#Cc1ccc2c(c1)C1(CCC2)OCCn2cncc21 (stereo not drawn)
inhibition in vivo at 4 mg/kg (Rattus norvegicus [5]): 15%
inhibition in vivo at 4 mg/kg (Rattus norvegicus [6]): 82%

Structure (SMILES): CC(O)c1c(F)cncc1-c1cc2cc(Cl)c(F)cc2o1 (stereo not drawn)
Ratio IC50 (Homo sapiens [1]): 427
IC50 [2]: 2.5 nM

Ratio IC50 (Homo sapiens [1]): 50
IC50 (Cytochrome P450 1A2): > 100000 nM
Structure (SMILES): c1cncc(C2CCCCCCC2)c1

Ratio IC50 (Homo sapiens [1]): 128
IC50 [7]: 2.2 nM
Structure (SMILES): Cc1cncc(-c2cc3n(n2)CCC(=O)N3)c1

IC50 [8]: 2.8 nM
Ratio IC50 (Homo sapiens [1]): 589
Structure (SMILES): CC1(C)c2cc(Cl)ccc2C(=O)N1c1cncc(C2CCCN(S(C)(=O)=O)C2)n1 (stereo not drawn)

IC50 [9]: 50 nM
Structure (SMILES): c1ccc2c(-c3cccc4cncn34)cccc2c1

inhibition at 100 µM [10]: > 40%
inhibition at 100 µM [11]: > 40%
Structure (SMILES): CC(=O)S[C@@H]1CC2=CC(=O)C=C[C@]2(C)[C@H]2CC[C@@]3(C)[C@@H]([C@@H]4C[C@@H]4[C@@]34CCC(=O)O4)[C@H]12 [MESPIRENONE]

Structure (SMILES): CN[C@@H]1C[C@H]2O[C@@](C)([C@@H]1OC)n1c3ccccc3c3c4c(c5c6ccccc6n2c5c31)C(=O)NC4 [STAUROSPORINE]
IC50 [12]: 11 nM

Structure (SMILES): N#Cc1ccc([C@H]2CCCc3cncn32)cc1 [DEXFADROSTAT]
inhibition in vivo at 1.2 mg/kg/day (Rattus norvegicus [13]): 50%

Structure (SMILES): COc1cccc2c1CCC1C(c3cnc[nH]3)C21 (stereo not drawn)
Ratio IC50 (Homo sapiens [1]): 2
IC50 [14]: 41 nM

Ratio IC50 (Homo sapiens [1]): < 5
IC50 [14]: 59 nM
Structure (SMILES): Oc1ccc2c(c1)CC(Cc1ccncc1)C2 (stereo not drawn)

Structure (SMILES): CSc1ccc(C2CCCn3cncc32)cc1 (stereo not drawn)
inhibition in vivo at 4 mg/kg (Rattus norvegicus [6]): 62%

IC50 [2]: 1.4 nM
Structure (SMILES): Cn1c(=O)oc2cc(-c3cncc(C(O)C(F)(F)F)c3)ccc21 (stereo not drawn)

half-life [15]: 4 h
Tmax [16]: 1 h
Structure (SMILES): N#Cc1ccc([C@H]2CCc3cncn32)c(F)c1 [OSILODROSTAT]

Structure (SMILES): COC(=O)[C@@H]1CC2=CC(=O)CC[C@]2(C)[C@@]23O[C@@H]2C[C@@]2(C)[C@@H](CC[C@@]24CCC(=O)O4)[C@H]13 [EPLERENONE]
Activity (Homo sapiens [17]): -7.9 mmHg
Activity (Homo sapiens [18]): 89%
Activity (Homo sapiens [19]): 88%
Activity (Homo sapiens [20]): 38%
